# Screening results as filed in PubChem BioAssay.
# This is a sample that favours compounds with a hit; in the whole collection about 4.9% have one here.
# HSF1 inhib: HSF1 inhibition. 0.77% of 300,000 active. NIH3T3-HGL HSE-luciferase, MG132-induced, luminescence 8 h; active compounds read low. activity change, negative = inhibition, % at 7.5 µM (by protocol);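 active = more than half of replicate wells show activity change below -50%, luminescence cut by over half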;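 note: luciferase reports HSF-1 transcriptional activity via heat shock element; 0% = median of DMSO wells and -100% = zero luminescence signal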
# CHT inh: inhibitors of human choline transporter CHT. Q9GZV3. 0.86% of 310,000 active. CHT-expressing cells, membrane potential dye, choline response; active compounds read low. B-score at 10 µM. AID 488975;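 active = B-score over 3 SD under the library average, and starting fluorescence ratio not unusually high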;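 note: choline stimulus applied at its EC90 after an EC20 pre-addition; B-score computed on integrated fluorescence ratio after choline addition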
# Target sequence (Q9GZV3 whole entry, looked up): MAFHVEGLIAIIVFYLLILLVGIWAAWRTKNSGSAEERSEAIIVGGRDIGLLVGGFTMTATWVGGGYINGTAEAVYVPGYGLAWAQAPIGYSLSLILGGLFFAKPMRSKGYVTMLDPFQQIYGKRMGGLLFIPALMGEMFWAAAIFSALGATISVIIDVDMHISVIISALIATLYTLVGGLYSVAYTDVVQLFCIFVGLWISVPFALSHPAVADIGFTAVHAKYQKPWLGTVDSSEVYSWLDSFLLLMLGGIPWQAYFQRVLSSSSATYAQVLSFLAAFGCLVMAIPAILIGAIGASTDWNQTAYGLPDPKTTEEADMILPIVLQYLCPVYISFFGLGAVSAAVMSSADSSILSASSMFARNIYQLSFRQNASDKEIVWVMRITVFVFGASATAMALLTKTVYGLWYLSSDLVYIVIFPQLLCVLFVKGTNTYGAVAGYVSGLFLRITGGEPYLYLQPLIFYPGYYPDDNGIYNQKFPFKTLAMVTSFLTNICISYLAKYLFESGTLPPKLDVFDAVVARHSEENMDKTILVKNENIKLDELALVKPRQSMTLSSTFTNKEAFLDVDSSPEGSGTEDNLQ
# CHT PAM: human CHT allosteric activation | Q9GZV3 | CHT-expressing cells, membrane potential dye, choline EC20; active compounds read high; LV-AA mutant CHT in HEK293 cells | B-score at 10 µM | 0.49% of 310,000 active | AID 488977;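 active = initial fluorescence not abnormally high and integrated response B-score, plate-corrected, over 3 SD above library mean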
# PHOSPHO1 inh: inhibitors of human PHOSPHO1 phosphatase. Q8TCT1. recombinant PHOSPHO1, absorbance phosphatase assay. inhibition, % at 13.3 µM. 1.1% of 290,000 active. AID 1565; in the data active = inhibition above about 60%
# Hep lipid drop: modulators of hepatic lipid droplet formation | AID 1656 | AML12 mouse hepatocytes, oleate lipid droplets, BODIPY imaging | 0.4% of 240,000 active | inhibition, % at 6.5 µM;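 active = lipid droplet intensity inhibited by at least 50%, with more than 500 cells counted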
#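 Assay system: AML12 mouse liver cells | Compound: 6.5 µM single-point dosing | Schedule: Overnight exposure | Technique: Fluorescence imaging, 20x objective, two fields per well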
# HSF-1 act: increases HSF-1 driven luciferase reporter signal | NIH3T3-HGL HSF-1 luciferase reporter, MG132, 8 h; 100% = twice DMSO control signal | activation, % at 9 µM | 1.7% of 300,000 active;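 active = mean replicate activation of at least 50% with a set share of replicates each reaching 50%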;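 note: 0% = median of the neutral control wells and 100% = twice that signal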
# An asterisk follows results filed as active; i = inactive; ? = inconclusive; / = no result given; ! = not active in a repeat.
SMILES,HSF1 inhib,CHT inh,CHT PAM,PHOSPHO1 inh,Hep lipid drop,HSF-1 act
S=C(Nc1cccc(Cl)c1)N1CCOCC1,8.9,i,i,10.6,6.5,-4.0
CN(CCc1ccccn1)C1CCCN(S(=O)(=O)c2ccc(F)c(Cl)c2)C1 (stereo not given),13.7,i,i,46.6,-10.4,23.6
O=C(c1ccc(F)cc1)N1CCCC(N2CCN(Cc3ccc4c(c3)OCO4)CC2)C1 (stereo not given),-54.1*,i,i,12.5,-10.4,-63.2
CCN(CC)C(=O)CSc1nnc2sc3ccccc3n12,1.7,i,i,62.1*,/,-18.1
O=C(Nc1ccccc1C(=O)NC(Cc1ccccc1)C(=O)O)c1ccccc1 (stereo not given),-3.4,i,i,-26.7,1.2,-0.7
COc1ccc(N=NC2=C(O)CC(C)(C)CC2=O)cc1,45.0,i,i,15.4,/,58.2*
COc1ccc(C(=O)c2cc([N+](=O)[O-])ccc2N2CCOCC2)cc1,-32.5,i,10.5*,8.8,?,-36.6
CCC(=O)Nc1cccc(C(=O)OCC(=O)c2ccccc2Cl)c1,35.9,i,i,-0.1,/,65.1*
Cc1cc(C(=O)CSc2nnc(N)s2)c(C)n1CCc1ccc(Cl)cc1,19.5,i,i,73.7*,/,31.9
Cc1[nH]c(=S)c(C#N)c(-c2ccco2)c1C(=O)N(C)C,-5.7,i,i,60.9*,3.6,-10.6
Cc1ccc(-c2csc(N3N=C(c4ccccc4)/C(=C\c4ccc(N(C)C)cc4)C3=O)n2)cc1,0.3,i,i,19.5,/,1.9
CCn1nnc(NC(=O)c2ccc(-c3ccccc3[N+](=O)[O-])o2)n1,-4.5,i,i,-8.8,7.0,16.5
O=C(Nc1nc(-c2ccccn2)cs1)c1ccc(Cl)s1,228.3,i,i,-2.3,/,223.2*
COC(=O)Nc1ccc(S(=O)(=O)Nc2cccc3ccccc23)cc1,32.9,i,i,-22.9,0.5,68.2*
CCn1nnnc1SCC(=O)Nc1nc2ccccc2s1,10.1,i,i,28.8,12.0,21.3
CCN1C(=O)/C(=C\c2ccc3c(c2)OCO3)C(C(=O)OC)=C1C,26.4,i,i,7.8,/,62.6*
CN(C)c1ccc(N=c2sc3ccccc3n2C)cc1,70.5,i,i,94.5*,11.3,109.5*
Cc1ccc([N+](=O)[O-])cc1NC(=O)CSc1n[nH]c(-c2cccnc2)n1,-87.1*,i,i,28.0,31.7,-89.9
O=C(CNCCc1ccc(F)cc1)Nc1cc(F)ccc1F,-60.1*,i,i,18.4,/,-68.6
CSc1cccc(NC(=O)CSc2ncccc2C(=O)Oc2cccc([N+](=O)[O-])c2)c1,17.0,i,i,-1.0,-6.5,16.2
CC(C)c1ccc(/C=N/Nc2ccc(C(=O)O)cc2)cc1,-90.0*,i,i,6.5,-4.5,-90.6
COc1ccc(C2NC(=S)NC3=C2CCc2cc(OC)ccc23)cc1 (stereo not given),2.1,i,i,8.0,/,14.6
c1coc(CNc2nc3ccccc3s2)c1,30.1,i,i,15.0,-6.2,79.8*
O=C(C1CCC(CNc2c(N3CCCCC3)c(=O)c2=O)CC1)N1CCc2ccccc2C1 (stereo not given),3.3,/,/,1.2,-2.5,16.4
O=C(CS(=O)(=O)c1ccccc1)c1cc2cc(F)ccc2oc1=O,240.4,i,i,27.9,-9.5,325.4*
SMILES,HSF1 inhib,CHT inh,CHT PAM,PHOSPHO1 inh,Hep lipid drop,HSF-1 act
CC(=O)Nc1cccc(C(=O)OCC(=O)c2ccccc2Cl)c1,39.4,i,i,52.7,-0.8,84.8*
c1csc(-c2nc(NCC3CCCO3)c3ccccc3n2)c1 (stereo not given),-6.0,i,i,19.4,9.1,-15.0
Fc1ccc(CNCc2ccccc2Cl)cc1,-52.9*,i,i,5.6,-16.5,-61.4
O=C(COc1ccc(Cl)cc1Cl)NC(=O)c1ccccc1,-1.0,i,i,4.2,-3.2,0.6
Cc1ccc(-c2nnc(-c3cccc(Br)c3)o2)cc1,30.4,i,i,-2.4,-8.5,64.0*
Cn1c(Cn2c(=O)sc3ccccc32)nnc1SCC(=O)N1CCc2ccccc21,/,i,i,-2.3,6.6,/
CC(=O)c1ccc(OCC(O)CN2CCN(Cc3ccc4c(c3)OCO4)CC2)cc1 (stereo not given),-61.1*!,i,i,14.1,-2.9,-6.6
CCOc1c(OC(C)=O)ccc(/C=C2\N=C(SCC)SC2=O)c1[N+](=O)[O-],-5.0,-5.82*,i,42.0,/,15.6
CC(=O)/C(=N/Nc1cccc(C)c1)N1CCOCC1,-1.8,i,i,92.4*,-10.9,-10.9
Cc1cccc(C)c1OCc1cc(C(=O)N2CCN3CCCC3C2)no1 (stereo not given),6.5,i,i,31.3,21.5,-7.4
COc1ccc2c(c1)[C@H]1[C@H](CO2)[C@H](c2ccccc2)[C@]2(C)C(=O)Nc3cc(OC)c(OC)cc3C(=O)N12,/,i,i,/,/,/
COc1cc(OC)c2ccc(=O)oc2c1C(CCN1CCCC(C)C1)c1ccc(N(C)C)cc1 (stereo not given),5.2,i,i,17.5,-21.2,3.8
O=C(Nc1ccccc1)N1CCN(c2cccc(C(F)(F)F)c2)CC1,-7.1,i,i,-1.3,31.2,-21.3
CN1C(=O)NC2C1N(S(C)(=O)=O)CCN2S(C)(=O)=O (stereo not given),4.3,i,i,-13.5,/,-7.3
CCOC(=O)c1ccc(-c2ccc(/C=N/NC(=O)Cc3nnc(N)s3)o2)cc1,27.0,i,i,18.8,21.7,71.2*
Cc1nc2cc(N)ccc2n1-c1ccccc1,18.6,i,i,24.4,-8.1,37.1
CNC(=S)N/N=C/c1ccc(N(C)C)cc1,10.1,i,i,60.8*,12.3,16.4
O=C(Nc1ccc(Br)cc1)N1CCCCC1,7.5,i,i,-1.3,-4.7,14.7
OCCC1CN(C/C(Cl)=C/c2ccccc2)CCN1C1CCCC1 (stereo not given),-3.8,i,i,17.9,-11.8,-4.1
Cc1ccccc1NC(=O)c1nnn(-c2ccc3c(c2)OCCO3)c1N,14.0,i,i,0.4,2.8,34.8
Cc1cc(C)n(CCN(C)C(=O)C2CCC(=O)N(CCc3cccc(F)c3)C2)n1 (stereo not given),-0.2,i,i,64.0*,-0.8,8.4
CSCCC(NS(=O)(=O)c1ccccc1)C(=O)OCc1cc(=O)oc2cc(O)ccc12 (stereo not given),6.5,i,i,/,/,21.7
